The source of these data is PubChem BioAssay AID1885 (Broad Institute, 2009).

About 4,400 (1.5%) of roughly 300,000 compounds were called active.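 Rule for the calls: active = mean inhibition across valid replicates above about 55% (limit read from the data); inconclusive = mean below that limit but half or more replicates reach it; inactive = mean below it, under half of replicates reach it.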 The list comes from a sample in which actives are over-represented; it also holds similar structures and randomly drawn compounds.

A short description of the assay: inhibitors of intracellular T. cruzi growth, primary screen, luminescence, NIH3T3 host cells (AID 1885).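 Note: signal also drops with host cell toxicity which is not excluded here; 0% = plate median of DMSO wells and 100% = zero luminescence signal; higher percent means less beta-gal luminescence so fewer parasites.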 As to conditions: T. cruzi beta-gal in NIH3T3, luminescence, 90 h; stronger effect = higher value; concentration not given here. The essentials:
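assay system = mouse NIH/3T3 fibroblasts infected with β-gal-expressing T. cruzi Tulahuen C4 | input = 5,000 NIH/3T3 host cells per well | buffer or medium = DMEM plus 2% FBS | timing = 3 h host attachment, then at least 90 h co-culture | measured by = GalScreen luminescence, 60 min | evaluation = luminescence reflecting intracellular parasite burden, expressed as percent inhibition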
On to `CC(Nc1nc(N2CCOCC2)nc2ccccc12)c1ccccc1` (stereo unspecified), for which the inhibition is 31.7% (inactive).
Next, `Cc1nnc(N/N=C/c2ccccn2)[nH]c1=O`: 60.9% (active); `COc1ccc(N(CC(=O)N2CCOCC2)S(=O)(=O)c2ccccc2)cc1Cl`: -3.61% (inactive); `CCNS(=O)(=O)c1ccc(NC(=O)Nc2cccc(OC)c2)cc1`: -9.54% (inactive).
On to `CCn1c(=O)c([N+](=O)[O-])c(NCc2ccc3c(c2)OCO3)c2ccccc21`, for which the inhibition is 24.6% (inactive).
Regarding `O=C1N[C@@H](Cc2ccccc2)C(=O)N2[C@H]1C[C@]1(Br)c3ccccc3N(S(=O)(=O)c3ccccc3)[C@H]21`, the inhibition was -12.8% (inactive).
`COc1ccc(Cl)cc1NS(=O)(=O)c1cccc(C(=O)NC2CCC(O)CC2)c1` (stereo unspecified): the inhibition was 3.45% (inactive).
Consider `COc1cc(Br)c(-c2sc(Nc3ccccc3)n[n+]2-c2ccccc2)cc1OC`, for which the inhibition is 0.144% (inactive).
Consider `CCc1ccc(Oc2nc([N+](=O)[O-])nn2C)cc1`, for which the inhibition is 66.5% (active).
For `O=C(N1CCCC1)C12CC3CC(C1)CC(C(=O)N1CCCC1)(C3)C2`, the inhibition is -14.8% (inactive).
In the case of `O=C1c2ccccc2C(=O)N1CC1c2ccccc2CCN1S(=O)(=O)c1ccccc1` (stereo unspecified), the inhibition was -2.22% (inactive).
As to `COc1ccc(CC(=O)Nc2ccc3c(c2)CCC3)cc1S(=O)(=O)N1CCOCC1`, the inhibition was -10.7% (inactive).
Next, `CN(C)CCCN(C(=O)c1ccc(S(=O)(=O)N2CCCCCC2)cc1)c1nc2cc3c(cc2s1)OCCO3`: 65.3% (active).
The value for `COc1ccccc1N(CC(=O)Nc1ccccc1C(=O)N1CCCC1)S(C)(=O)=O` was -3.65% (inactive); that for `COc1ccc(CN2CC[C@H]3C=CC[C@@H](C(=O)N4CCOCC4)[C@H]3C2=O)cc1OC` was 0.915% (inactive).
As for `Cc1cc(C(=O)N/N=C/c2ccccc2[N+](=O)[O-])c(C)o1`, the inhibition is -0.35% (inactive).
As to `Cc1ccc(NS(=O)(=O)c2ccc3c(c2)NC(=O)CO3)cc1`, the inhibition is 5.83% (inactive).
Consider `COc1cccc(CNCCc2c[nH]c3ccccc23)c1OCc1ccccc1F`, for which the inhibition was 39.3% (inactive).
Turning to `Cc1nn(CCOc2ccc(Br)cc2)c(C)c1[N+](=O)[O-]`, the inhibition was 10.6% (inactive).
Take `CN(C)CCN(C(=O)CN1C(=O)c2ccccc2C1=O)c1nc2cc3c(cc2s1)OCCO3`: the inhibition is 66.3% (active).
`COc1ccc(S(=O)(=O)N2CCOC23CCN(S(=O)(=O)c2ccc([N+](=O)[O-])cc2)CC3)cc1`: the inhibition was 61.5% (active).
Take `Cc1sc2ncnc(N3CCC(C(=O)Nc4nc5ccc(Cl)cc5s4)CC3)c2c1C`: the inhibition was 27% (inactive).
On to `Cc1cc(C)c(NC(=O)C[N+](C)(C)CC(O)COc2cccc3ccccc23)c(C)c1` (stereo unspecified), for which the inhibition is 39.6% (inactive).
Take `O=C(CSc1n[nH]c(=O)n1-c1ccccc1)Nc1ccccc1C(F)(F)F`: the inhibition is -3.4% (inactive).
The value for `O=S(=O)(Nc1cccc(-c2ccc(N3CCOCC3)nn2)c1)c1ccc(Cl)c(Cl)c1` was -4.53% (inactive); that for `CN1CCN(/N=C/c2ccc(-c3ccc([N+](=O)[O-])cc3)o2)CC1` was 59.9% (active); that for `CCCOc1ccc(C(=O)CCC(=O)OC(C)C(=O)Nc2ccc(NC(C)=O)cc2)cc1` (stereo unspecified) was -13.4% (inactive).
`CN1C2CCC1CC(NC(=O)c1ccc([N+](=O)[O-])cc1)C2` (stereo unspecified): the inhibition is 8.42% (inactive).
With `COc1cc2c(cc1OC)C(C(=O)NCc1ccco1)C1c3ccccc3CCN1C2=O` (stereo unspecified), the inhibition was 7.27% (inactive).
For the compound `COC(=O)C1=C[C@@H](C(=O)OC)[C@@H]2C3=C(C(=O)[C@]2(C)NC(=O)c2ccccc2)[C@H](C)n2c(=O)n(C)c(=O)n2[C@@H]3C1`, the inhibition was 11.2% (inactive).
Regarding `CC(=O)/C(=N\Nc1ccc(Cl)cc1Cl)Sc1cccc2cccnc12`, the inhibition was 67.6% (active).
On to `CN1CCN(c2ccc(S(=O)(=O)N3CCCCC3)cc2NC(=O)Cc2ccccc2F)CC1`, for which the inhibition was 45.1% (inactive).
In the case of `N#Cc1ccc(-c2ccc(Cl)cc2)nc1Oc1ccc(F)cc1`, the inhibition is 14.3% (inactive).
`CCOc1ccc(S(=O)(=O)N2CCC(C(=O)OCc3ccc(OC)cc3)CC2)cc1`: the inhibition was -1.31% (inactive).
As for `C=CCNC(=S)N/N=C/c1ccc(C)s1`, the inhibition is 50.5% (inactive).
Next, `O=C(CCCN1C(=O)/C(=C\c2ccco2)SC1=S)Nc1cccc2ccccc12`: -4.25% (inactive).
As for `COc1cc(NC(=O)CCNC(=O)Cn2ccc3ccccc3c2=O)cc(OC)c1OC`, the inhibition was -1.49% (inactive).
For `COc1ccc(S(=O)(=O)N2CCCCC2)cc1NC(=O)C1CC(=O)N(c2ccc3c(c2)OCCO3)C1` (stereo unspecified), the inhibition was -2.94% (inactive).
In the case of `Cc1ccc(-c2c(C)n([O-])c3c([n+]2=O)CCC3)cc1`, the inhibition is -4.48% (inactive).
As for `CCCCCCc1ccc(O)cc1O`, the inhibition is 63.7% (active).
Consider `c1ccc(Nc2nc(-c3ccncc3)cs2)nc1`, for which the inhibition is 64% (active).
Next, `CC(C)(C)[C@H]1C=C(C(=O)NCc2ccccc2)O[C@@H](OCc2ccc(CO)cc2)C1`: 7.55% (inactive); `c1ccc2c(C[n+]3csc4ccccc43)cccc2c1`: 59.8% (active); `Cc1ccc(NC(=O)Nc2cccc(C(F)(F)F)c2)nc1`: 11.1% (inactive).
The value for `O=[N+]([O-])c1ccc(NCCCN2CCOCC2)c(Cl)c1` was 10.6% (inactive); that for `O=C(NC1CCCC1)C1CC(=O)N(c2ccc(F)cc2)C1` (stereo unspecified) was 5.96% (inactive).
On to `O=C(NCCCNC(=O)NC1CCCCC1)NC1CCCCC1`, for which the inhibition is -9.22% (inactive).
For the compound `Cc1cc(Cl)ccc1OCc1nc(-c2ccncc2)no1`, the inhibition is 74.8% (active).
Next, `CCN1CCN(c2ccc(S(=O)(=O)N3CCCCC3)cc2NC(=O)c2cccc(NC(C)=O)c2)CC1`: 0.05% (inactive); `O=C(Cc1ccc(F)cc1)NC1CCCC1`: -10.7% (inactive).
Next, `O=C(CSc1cccc2cccnc12)N/N=C/c1cccnc1`: 64.7% (active); `CCOC(=O)C1(CCOC)CCN(Cc2cc3ccccc3s2)CC1`: 6.96% (inactive); `CC(NC(=O)CSc1nc2c(cc1C#N)CN(C)CC2)c1ccccc1` (stereo unspecified): 1.88% (inactive).
Regarding `CN1CCN(C(=O)c2ccccc2NC(=O)COc2ccccc2Cl)CC1`, the inhibition is -5.23% (inactive).
As for `CN1CCN(c2ccc(S(=O)(=O)Nc3ccccc3)cc2[N+](=O)[O-])CC1`, the inhibition was 18.5% (inactive).
Regarding `COc1ccc2oc(=O)cc(-c3cc4ccccc4o3)c2c1`, the inhibition was 0.932% (inactive).
As for `COc1ccccc1OCC(=O)Nc1ccccc1C(=O)NC1CC1`, the inhibition is -5.39% (inactive).
Consider `COC(=O)c1c(C)cc(O)c(C)c1O`, for which the inhibition is -2.6% (inactive).
The value for `O=C(O)C1C2C=CC(C2)C1C(=O)NCc1ccccc1` (stereo unspecified) was -11.6% (inactive); that for `CN(C(=O)CN1C(=O)NC(C)(CCc2ccccc2)C1=O)c1ccccc1` (stereo unspecified) was -3.39% (inactive); that for `C/C(=N\NC(=O)Cc1ccc(Br)cc1)c1cccnc1` was -9.89% (inactive).
Take `CCCN(CCC)c1nc2c(C)cccn2c(=O)c1/C=C1/SC(=S)N(Cc2ccco2)C1=O`: the inhibition is 68.2% (active).
For the compound `Cc1ccc(NC(=O)CSc2cccc3cccnc23)c(C)c1`, the inhibition was 26.2% (inactive).
The value for `Cc1ccc(-c2noc(CSc3nnc(-c4ccncc4)n3-c3ccc(F)cc3)n2)cc1` was 9.52% (inactive); that for `O=C(N/N=C/c1cc(Br)c(O)c([N+](=O)[O-])c1)C(O)(c1ccccc1)c1ccccc1` was -7.65% (inactive).
The value for `COc1cccc(NC(=S)NCc2ccccn2)c1` was 4.96% (inactive); that for `COc1ccc(CNS(=O)(=O)c2cc3c4c(c2)CCN4C(=O)CC3)cc1` was -11.2% (inactive).
`O=C(Nc1cc(Cl)ccc1N1CCOCC1)c1ccc(N2CCCC2=O)cc1`: the inhibition was -1.5% (inactive).
For the compound `O=C(CCC(=O)c1cccs1)Nc1nc2ccccc2s1`, the inhibition was -3.43% (inactive).
Regarding `CS(=O)(=O)c1ccc2nc(NC(=O)c3ccc(N4CCCC4=O)cc3)sc2c1`, the inhibition was 0.975% (inactive).
Next, `CCCCNC(=O)N1CCCC(N(C)CCc2ccc(OC)c(OC)c2)C1` (stereo unspecified): 37.8% (inactive); `COc1ccccc1N(CC(=O)N/N=C(\C)c1ccccc1O)S(=O)(=O)c1ccc(C)cc1`: 65.9% (active).
In the case of `CC(C)C(c1nnnn1C1CCCCC1)N1CCN(C(=O)c2ccco2)CC1` (stereo unspecified), the inhibition is -11.6% (inactive).
Consider `COc1ccc(CN2CCCC(N3CCc4ccccc4C3)C2)c(O)c1` (stereo unspecified), for which the inhibition was 22.8% (inactive).
The value for `CCCS(=O)(=O)N1CCN=C1SCc1cccc(F)c1` was 6.03% (inactive).
Regarding `O=C(CNC(=O)c1ccccc1Br)NCCSc1ccc(Br)cc1`, the inhibition was -2.64% (inactive).
Take `O=S(=O)(NCCS(=O)(=O)N1CCN(c2ccccc2)CC1)c1ccc(F)cc1`: the inhibition is -2.33% (inactive).
The value for `COc1ccc(Oc2c(Cl)cnn(-c3ccccc3)c2=O)cc1` was -11.4% (inactive).
Next, `COc1ccccc1NS(=O)(=O)c1ccc(C(=O)N2CCN(c3ccccc3O)CC2)cc1`: 0.881% (inactive).
The value for `COc1ccc(NS(=O)(=O)c2cc(NC(=O)/C=C/c3cc(OC)c(OC)c(OC)c3)ccc2N2CCCCC2)cc1` was 54.8% (active).
As to `CCc1ccccc1NC(=O)CN(C)S(=O)(=O)c1ccc2c(c1)c(=O)n(C)c(=O)n2C`, the inhibition was -4.15% (inactive).
Consider `Cc1cc(-c2ccc(/C=N/n3cnnc3)o2)c([N+](=O)[O-])cc1C`, for which the inhibition is -3.12% (inactive).
On to `Cc1ccc(S(=O)(=O)N2CCC(C(=O)NCCC3=CCCCC3)CC2)cc1C`, for which the inhibition was 8.76% (inactive).
On to `Cc1ccc(-c2csc(NC(=O)C3=COCCO3)n2)cc1C`, for which the inhibition was 71.6% (active).
As for `Cc1ccc(NS(=O)(=O)c2ccc(C)c(NC(=O)COc3ccc4ccccc4c3)c2)c(C)c1`, the inhibition was 30.6% (inactive).
Consider `CC1(C)CC(=O)c2c(n(S(=O)(=O)c3ccccc3)c3ccc(NS(=O)(=O)c4ccccc4)cc23)C1`, for which the inhibition is 63.5% (active).
`CCc1ccc(C(=O)NNC(=O)C2CCN(c3ncnc4sc(C)c(C)c34)CC2)cc1`: the inhibition is 24% (inactive).
The value for `CCOC(=O)C1=C(C)Nc2sc(C(=O)c3ccc(Br)cc3)c(N)c2C1c1ccc(C(=O)OC)cc1` (stereo unspecified) was 76.1% (active); that for `CSCCC(NC(=O)COc1ccccc1)C(=O)OCCOc1ccc(F)cc1` (stereo unspecified) was -11.5% (inactive); that for `Cc1cccc(-n2ncc(C#N)c2-n2cccc2)c1` was -8.8% (inactive).
The value for `Cc1cc(C(=O)N/N=C/c2cc([N+](=O)[O-])cc(C)c2O)n[nH]1` was -40.2% (inactive).

What is called inhibition is the relative decrease from the control value, in per cent.
